# An excerpt weighted towards active compounds, which were near 2.4% of everything screened.
# TDP2 absorb = blocks human TDP2 phosphodiesterase activity | AID 720702 | 370,000 tested, 0.34% active | inhibition, % at 12.8 µM | recombinant TDP2, T5PNP hydrolysis, p-nitrophenol absorbance 415 nm;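 active = inhibition above the mean of all tested compounds plus 3 SD, set per campaign, cut at about 25% in these data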;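 also: 0% = DMSO with enzyme and 100% = buffer with substrate but no TDP2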
#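 Incubation: 2 h at 37 °C; Test system: recombinant human TDP2; Quantity: enzyme 120 nM; Read-out basis: percent inhibition; Medium: 50 mM Tris-HCl pH 7.5 with Mg2+, KCl, DTT, BSA; Repeats: single replicate; Compound: 12.8 µM single point, 1% DMSO; Signal: epi absorbance; Reagent: 5 mM T5PNP chromogenic substrate; Benchmarks: no-enzyme high, DMSO-plus-enzyme low.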
# SIAE inh = blocks human sialic acid acetylesterase; Q9HAT2; SIAE FP-Rh probe binding, fluorescence polarization; inhibition, % at 9.66 µM; 370,000 tested, 0.69% active;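 active = inhibition above a cutoff: mean of compounds within the control limits plus 3 SD of those, cut at about 17% in these data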;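 also: 0% = plate median of compound wells and 100% = probe without SIAE protein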
# Apaf-1 inh = blocks human Apaf-1 apoptosome activity; AID 489030; 330,000 tested, 0.71% active; O14727; reconstituted apoptosome caspase-3 activity, DEVD-Rh110 fluorescence; inhibition, % at 20 µM; active = inhibition of at least 40% at 20 µM;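 also: plate controls were DMSO wells for no effect and DEVD-CHO caspase inhibitor wells for full effect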
# Target sequence (O14727 whole entry, looked up): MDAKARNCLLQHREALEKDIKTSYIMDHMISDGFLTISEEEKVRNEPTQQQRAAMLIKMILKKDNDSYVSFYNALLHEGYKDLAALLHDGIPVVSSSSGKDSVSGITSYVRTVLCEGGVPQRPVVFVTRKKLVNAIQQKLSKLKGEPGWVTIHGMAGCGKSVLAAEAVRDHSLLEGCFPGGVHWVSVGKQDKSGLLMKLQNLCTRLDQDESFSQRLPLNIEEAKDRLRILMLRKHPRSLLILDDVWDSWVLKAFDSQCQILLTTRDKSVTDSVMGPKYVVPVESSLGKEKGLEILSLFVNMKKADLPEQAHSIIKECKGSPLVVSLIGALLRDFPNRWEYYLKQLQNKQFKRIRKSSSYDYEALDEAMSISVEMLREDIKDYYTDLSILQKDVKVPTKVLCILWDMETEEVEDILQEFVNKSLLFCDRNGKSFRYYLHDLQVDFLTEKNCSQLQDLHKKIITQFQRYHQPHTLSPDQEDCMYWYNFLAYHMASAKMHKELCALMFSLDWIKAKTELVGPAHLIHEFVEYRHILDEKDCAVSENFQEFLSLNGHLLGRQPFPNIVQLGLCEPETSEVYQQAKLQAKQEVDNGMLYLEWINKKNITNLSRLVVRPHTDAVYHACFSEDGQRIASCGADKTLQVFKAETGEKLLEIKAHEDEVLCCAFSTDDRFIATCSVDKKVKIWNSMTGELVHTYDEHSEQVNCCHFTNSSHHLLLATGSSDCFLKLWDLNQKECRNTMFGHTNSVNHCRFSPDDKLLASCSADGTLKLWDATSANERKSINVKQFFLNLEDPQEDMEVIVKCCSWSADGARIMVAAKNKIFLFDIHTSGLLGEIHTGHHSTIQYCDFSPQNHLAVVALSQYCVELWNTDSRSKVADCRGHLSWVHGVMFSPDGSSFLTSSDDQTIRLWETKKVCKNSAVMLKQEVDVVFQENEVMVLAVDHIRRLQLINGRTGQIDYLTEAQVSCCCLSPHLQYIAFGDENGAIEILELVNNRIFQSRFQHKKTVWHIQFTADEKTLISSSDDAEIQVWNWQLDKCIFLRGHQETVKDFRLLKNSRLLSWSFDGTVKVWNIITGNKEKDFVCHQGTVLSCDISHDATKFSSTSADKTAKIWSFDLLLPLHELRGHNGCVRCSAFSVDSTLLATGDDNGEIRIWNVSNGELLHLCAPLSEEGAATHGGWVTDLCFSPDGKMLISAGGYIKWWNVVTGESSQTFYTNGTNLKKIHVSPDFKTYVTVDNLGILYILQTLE
#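 Material: reconstituted apoptosome with Apaf-1, cytochrome c, caspase-9, procaspase-3, dATP. Technique: Rh110 fluorescence intensity. Buffer or medium: pH 7.5 Hepes buffer with CHAPS, BSA, DTT. Times: 30 min plus 50 min, RT.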
# TCR CD3 inh = blocks the human TCR-CD3 interaction; inhibition, % at 9.4 µM; TAMRA-labeled TCR probe fluorescence, biochemical; 360,000 tested, 0.37% active; in the data active = inhibition above about 19%;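 also: recombinant mutant TCR 2C K166C tagged with TAMRA read by polarization; 0% = receptor in buffer alone and 100% = receptor with positive control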
# PAD4 inh = inhibitors of human PAD4 | inhibition, % at 6.36 µM | Q9UM07 | recombinant PAD4, RCA probe fluorescence polarization | 330,000 tested, 0.41% active;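 active = percent inhibition above a cutoff equal to the mean of all tested compounds plus 3 SD, cut at about 15% in these data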;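 also: 0% = PAD4 with RCA probe and DMSO and 100% = probe without PAD4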
# GSTO1 counter = GSTO1 inhibition, counter-screen for RBBP9 inhibitors; P78417; recombinant GSTO1, activity-based probe fluorescence polarization; inhibition, % at 5.96 µM; 300,000 tested, 1.1% active;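 active = inhibition above the campaign mean inhibition plus 3 SD, cut at about 35% in these data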;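 also: 0% = GSTO1-1 with DMSO and 100% = wells lacking GSTO1-1 enzyme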
# GSTO1 confirm = GSTO1 (human) inhibition, confirmation; AID 2176; recombinant GSTO1, probe fluorescence polarization; inhibition, % at 5.96 µM; shares compounds with GSTO1 counter; 2,400 tested, 54% active;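 active = inhibition above the primary screen's cutoff, its mean inhibition plus 3 SD, cut at about 35% in these data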;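 also: loss of polarization as inhibitors block binding of rhodamine sulfonate ester activity probe; 0% = GSTO1 with DMSO and 100% = wells lacking GSTO1 enzyme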
# GSTO1 recomb ABPP = inhibitors of recombinant human GSTO1. shares compounds with GSTO1 counter. gel ABPP SE-Rh probe fluorescence. inhibition, % at 1 µM. 130 tested, 30% active. AID 463110;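 active = inhibition of the enzyme GSTO1 above about 75%, limit read from the data; inactive = inhibition below that limit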
# * = called active by the depositor; x = no result shown.
SMILES,TDP2 absorb,SIAE inh,Apaf-1 inh,TCR CD3 inh,PAD4 inh,GSTO1 counter,GSTO1 confirm,others
CCOc1ccc(NC(=O)CN(C)C(=O)CN2C(=O)C3CCCCC3C2=O)cc1OCC (stereo not drawn),3,-8,-3,-2,-1,x,x,
CCOc1ccc(/C(O)=C2/C(=O)C(=O)N(c3cc(C)on3)C2c2ccc(C(=O)OC)cc2)cc1 (stereo not drawn),10,-2,3,2,-1,44*,0,
O=c1[nH]c(CCl)nc2cc(-c3ccc(F)cc3)sc12,10,2,16,7,-1,97*,94*,GSTO1 recomb ABPP=82*
O=C(Nc1c2c(nn1-c1ccccc1)CS(=O)(=O)C2)c1ccc(Br)o1,1,3,x,2,x,x,x,
Oc1ccc(/C=N/n2c(-c3ccccc3)n[nH]c2=S)cc1,12,11,-1,7,4,9,x,
CNC(=O)C1CCC(=O)N1Cc1ccccc1Cl (stereo not drawn),-6,-2,-4,3,-1,-2,x,
COc1cccc(-n2nnc3c(=O)n(CC(=O)N4CCC(Cc5ccccc5)CC4)cnc32)c1,-16,-3,0,-7,-1,39*,29,
COc1ccc2[nH]c(=O)c(CNc3ccccc3C)cc2c1,0,-1,2,8,1,-2,x,
O=CN1N=C(c2ccccc2)CC1c1ccc(Cl)cc1 (stereo not drawn),10,-1,9,1,-4,-6,x,
C[C@@H]1O[C@@H](Oc2c(-c3ccc(O)c(O)c3)oc3cc(O)cc(O)c3c2=O)[C@H](O)[C@H](O)[C@H]1O,-8,1,-2,-3,3,x,x,
O=[N+]([O-])c1ccc(O)c2ncccc12,-6,9,20,-3,-10,45*,23,
Cc1cc(=O)[nH]c(SCc2nc3ncccn3c2Br)n1,-21,-10,-17,5,5,0,x,
COc1ccccc1S(=O)(=O)Cc1ccc(C(=O)NCc2cccs2)o1,1,2,0,6,1,6,x,
COc1cc(/C=C2\SC(c3ccc(C)cc3)=NC2=O)cc(OC)c1O,7,-8,-13,-1,4,14,x,
COc1cc(/C=C2/S/C(=N/S(=O)(=O)c3ccccc3)NC2=O)c([N+](=O)[O-])cc1OC,1,-12,14,-1,-15,41*,32,
Cc1ccc(S(=O)(=O)N2CCN(C(=O)c3n[nH]c(=O)c4ccccc34)CC2)c(C)c1,-2,-1,13,0,-2,x,x,
O=C1C(=O)N(CCS(=O)(=O)c2ccccc2)c2ccc(Cl)cc21,22,2,19,0,4,43*,6,
CC(NC(=O)c1ccccc1)c1nc2ccccc2n1Cc1ccc(C#N)cc1 (stereo not drawn),2,-8,8,-3,-9,-5,x,
O=C(O)c1ccc(N/N=C/C(Br)=C/c2ccccc2)cc1,-1,0,-16,5,2,64*,65*,
C=CCn1c(SCC(=O)c2ccc(O)c(O)c2)nnc1-c1cccnc1,-7,8,-5,18,1,40*,13,
COCC(C)NC(=O)c1cc(-c2ccc(OC)c(OC)c2)on1 (stereo not drawn),x,x,-3,x,-1,53*,4,
CC(Sc1nnc(Nc2ccccc2F)s1)C(=O)NC1CC1 (stereo not drawn),-3,3,-7,5,-2,x,x,
COc1cc2c3cc1Oc1cc(ccc1O)C[C@@H]1c4c(cc(OC)c(O)c4Oc4ccc(cc4)C[C@@H]3N(C)CC2)CC[N+]1(C)C,-13,2,x,x,x,x,x,
COc1ccc(CC(=O)c2ccc(O)cc2O)cc1,-3,0,-6,2,-1,4,x,
CCN(CC)C1=CC2=CC(=C(C#N)C#N)CCC2CC1 (stereo not drawn),12,13,-141,4,10,-10,x,
SMILES,TDP2 absorb,SIAE inh,Apaf-1 inh,TCR CD3 inh,PAD4 inh,GSTO1 counter,GSTO1 confirm,others
CCN(CC)S(=O)(=O)c1cccc(NC(=O)CC2CCCC2)c1,18,3,0,0,0,1,x,
O=C(COc1ccccc1)Nc1nnc(C23CC4CC(CC(C4)C2)C3)s1,2,5,4,0,1,0,x,
O=C1/C(=N\S(=O)(=O)c2cccs2)C([n+]2ccccc2)=C([O-])c2ccccc21,8,3,27,3,12,92*,86*,
O=C1C(Cl)=C(Nc2ccc(O)cc2)C(=O)c2ccccc21,14,13,26,-2,3,90*,92*,
O=C(O)c1cc(N/N=C/c2ccc(N3CCOCC3)s2)ccc1Cl,15,21*,10,7,-3,39*,18,
Nc1nc(N)c2cc(Sc3ccc(Cl)cc3)ccc2n1,-18,7,x,-1,x,x,x,
C=C(C)CNC(=S)N=Nc1c(O)[nH]c2ccc([N+](=O)[O-])cc12,-6,10,-11,2,-5,42*,37*,
O=C(O)C1Nc2ccc(Br)cc2C2C=CCC12 (stereo not drawn),x,x,10,x,8,51*,49*,
CCOC(=O)c1c(C)n(C)c2ccc(OC)c(NS(=O)(=O)c3ccc(Cl)s3)c12,-3,-3,22,1,3,-19,x,
O=C(N/N=C1\CCc2ccccc21)c1ccccc1O,5,0,-4,1,1,1,x,
Cc1ccc[n+](CC(=O)Nc2ccc([N+](=O)[O-])cc2)c1,-9,-2,-7,1,4,91*,95*,
O=C(CN1CCOCC1)N/N=C/c1c(O)ccc2ccccc12,0,-2,-3,-1,-1,38*,4,
N#C/C(=C(\O)Cc1ccccc1)c1nc2ccccc2[nH]1,7,0,3,-3,0,7,x,
Cc1ccc(NC(=O)/C(C#N)=C(\N)C(Cl)(Cl)Cl)nc1,x,x,3,x,10,47*,76*,
NS(=O)(=O)c1ccc(NC(=O)Nc2cccc(Cl)c2)cc1,6,-39,6,2,-3,-24,x,
CCc1ccccc1NC(=O)C1CCCN(S(=O)(=O)c2c(C)noc2C)C1 (stereo not drawn),15,-1,-2,0,0,6,x,
O=C(NN1C(=O)c2ccccc2NC1c1ccc([N+](=O)[O-])o1)c1ccc(Br)cc1 (stereo not drawn),-2,17,1,-3,-9,39*,8,
NC(=O)c1ccc(N=C2C(=O)Nc3ccc([N+](=O)[O-])cc32)cc1,44*,-3,56*,-1,-2,71*,30,
Cc1ccc(CN=Cc2[nH]c3ccc(Br)c(Cl)c3c2O)cc1,18,-6,36,5,-17,52*,6,
Cc1ccc(CNC(=O)c2ccc(Cn3nc(C)cc3C)o2)cc1,-8,5,-5,0,-1,-1,x,

# From PubChem
